Experimental data published in publication PMC2782628 (Journal of medicinal chemistry, 2009).
Each block holds one compound with its values, some of them ahead of it.

Experiments:
recombinant human iNOS = recombinant human iNOS (Homo sapiens, UniProt P35228); experiment: NOS enzyme assay; format: biochemical; conditions: for activity in the iNOS assay: structure-activity discussion
Procedure, shortened: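 Recombinant iNOS in 50 mM Tris pH 7.4 with 1.0 mM NADPH, 3.8 µM each of FMN, FAD and tetrahydro-L-biopterin, 2.0 mM DTT and 2.0 µM L-arginine. Test compound was diluted in methanol or water. [3H]arginine (0.1 µCi) started the reaction, run 30 min at room temperature. Stopped with yttrium-silicate arginine-binding SPA beads in NaOH; beads settled 2 h, then counted. IC50 from inhibition curves, mean ± S.D., N≥3.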

recombinant human eNOS = recombinant human eNOS (Homo sapiens, UniProt P29474); experiment: NOS enzyme assay; format: biochemical; conditions: iNOS vs eNOS
Procedure, shortened: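 The eNOS buffer also had 20 µg/mL calmodulin and 1 mM CaCl2. [3H]arginine started the reaction, 30 min at room temperature. SPA arginine-binding beads stopped it; counted after 2 h. Mean ± S.D., N≥3.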

iNOS = iNOS (Mus musculus, UniProt P29477); experiment: Blocking study of [18F]9 uptake in LPS-treated mice; format: in vivo, C57BL/6N mice
[1] = In vivo biodistribution time-course study in control vs. LPS-treated mice; parameters: species or system C57BL/6 mice; conditions: for Biodistribution Blood / Biodistribution Bone / Biodistribution Brain / Biodistribution Heart / Biodistribution Kidney / Biodistribution Liver / Biodistribution Lung / Biodistribution Muscle: mean ± SD, n = 4
Procedure, shortened: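 Mature male C57BL/6N mice (6-8 weeks), either given E. coli O127:B8 LPS in PBS (10 mg/kg i.v.) 6 h before tracer or left untreated. HPLC-purified [18F]-labelled test compound (~50 μCi in 10% ethanol/saline) injected i.v. via tail vein. Sacrificed at 5 min, 30 min, 1 h and 2 h. Blood, tissues and organs weighed and gamma-counted against diluted injectate standards, giving %ID/g (mean ± SD).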

Chain of recombinant human iNOS (P35228 whole entry): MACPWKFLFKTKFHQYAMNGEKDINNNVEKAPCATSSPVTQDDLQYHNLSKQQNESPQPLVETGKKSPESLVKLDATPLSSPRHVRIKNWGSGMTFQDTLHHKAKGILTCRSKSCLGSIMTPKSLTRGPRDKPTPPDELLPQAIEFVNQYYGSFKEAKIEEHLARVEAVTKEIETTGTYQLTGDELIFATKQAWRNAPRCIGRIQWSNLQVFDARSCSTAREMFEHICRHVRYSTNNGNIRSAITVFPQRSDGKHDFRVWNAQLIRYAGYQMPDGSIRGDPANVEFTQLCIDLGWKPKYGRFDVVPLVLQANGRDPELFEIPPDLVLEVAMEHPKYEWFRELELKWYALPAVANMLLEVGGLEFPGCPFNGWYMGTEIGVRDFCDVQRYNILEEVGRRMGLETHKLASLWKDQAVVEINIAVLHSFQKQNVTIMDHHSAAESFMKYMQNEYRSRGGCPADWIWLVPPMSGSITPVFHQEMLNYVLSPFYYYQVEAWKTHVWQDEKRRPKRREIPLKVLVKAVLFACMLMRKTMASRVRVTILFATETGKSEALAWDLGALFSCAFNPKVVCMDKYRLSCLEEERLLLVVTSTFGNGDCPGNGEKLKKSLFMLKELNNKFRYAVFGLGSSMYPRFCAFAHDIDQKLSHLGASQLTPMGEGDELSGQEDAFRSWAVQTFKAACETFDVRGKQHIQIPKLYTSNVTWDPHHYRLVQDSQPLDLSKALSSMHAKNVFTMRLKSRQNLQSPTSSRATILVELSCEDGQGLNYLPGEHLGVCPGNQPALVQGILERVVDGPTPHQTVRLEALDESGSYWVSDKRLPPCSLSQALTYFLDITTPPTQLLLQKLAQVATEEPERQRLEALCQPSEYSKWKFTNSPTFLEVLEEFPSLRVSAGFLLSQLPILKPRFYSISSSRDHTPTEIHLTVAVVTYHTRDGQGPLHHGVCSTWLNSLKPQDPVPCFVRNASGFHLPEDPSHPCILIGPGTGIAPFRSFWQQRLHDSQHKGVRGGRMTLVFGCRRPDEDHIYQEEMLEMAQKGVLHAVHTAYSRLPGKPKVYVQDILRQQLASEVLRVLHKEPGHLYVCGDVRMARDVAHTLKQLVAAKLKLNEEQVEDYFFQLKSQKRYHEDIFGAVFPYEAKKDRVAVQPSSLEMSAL

SMILES: COCCC(C)Cc1cc(C)cc(N)n1 (centres unmarked) [Compound 27, 6-(4-methoxy-2-methylbutyl)-4-methylpyridin-2-amine]
- activity in the iNOS assay (recombinant human iNOS): inactive

SMILES: Cc1ccnc(N)c1 [Compound 1, 2-amino-4-methylpyridine]
- blocking of the increased [18F]9 uptake in the LPS-treated mice (iNOS; blocking agent 10 mg/kg, i.v., data not shown): failed to block

SMILES: Cc1cc(N)nc(CC(C)OCCF)c1 (centres unmarked) [Compound 15, 6-(2-(2-Fluoroethoxy)propyl)-4-methylpyridin-2-amine]
- activity in the iNOS assay (recombinant human iNOS): inactive

SMILES: Nc1ccccn1 [Compound 2-AP, 2-aminopyridine, reference compound]
- IC50 (recombinant human iNOS): 0.108 µM

Further lines, results first:

- selectivity against eNOS (recombinant human eNOS): approximately 30 fold
SMILES: Cc1cc(N)nc(CCCF)c1 [Compound 18, 6-(3-Fluoropropyl)-4-methylpyridin-2-amine]

- tracer ([18F]9) uptake in the lungs and blood of the LPS-treated mice blocked (iNOS; mouse, in vivo): 32%
SMILES: CC(=N)NCc1cccc(CN)c1 [Compound 1400W, N-(3-(aminomethyl)benzyl)acetamidine]

- Biodistribution Blood ([1]; 5 min, Control mice): 2.37±0.18 %ID/g
- Biodistribution Blood ([1]; 5 min, LPS-treated mice): 3.69±0.38 %ID/g
- Biodistribution Blood ([1]; 30 min, Control mice): 1.22±0.16 %ID/g
- Biodistribution Blood ([1]; 30 min, LPS-treated mice): 2.09±0.35 %ID/g
- Biodistribution Blood ([1]; 1 h, Control mice): 0.31±0.04 %ID/g
- Biodistribution Blood ([1]; 1 h, LPS-treated mice): 0.86±0.09 %ID/g
- Biodistribution Blood ([1]; 2 h, Control mice): 0.27±0.22 %ID/g
- Biodistribution Blood ([1]; 2 h, LPS-treated mice): 0.23±0.05 %ID/g
- Biodistribution Bone ([1]; 5 min, Control mice): 1.52±0.36 %ID/g
- Biodistribution Bone ([1]; 5 min, LPS-treated mice): 1.59±0.15 %ID/g
- Biodistribution Bone ([1]; 30 min, Control mice): 2.26±0.55 %ID/g
- Biodistribution Bone ([1]; 30 min, LPS-treated mice): 3.70±1.20 %ID/g
- Biodistribution Bone ([1]; 1 h, Control mice): 2.57±0.64 %ID/g
- Biodistribution Bone ([1]; 1 h, LPS-treated mice): 4.30±0.90 %ID/g
- Biodistribution Bone ([1]; 2 h, Control mice): 5.59±4.20 %ID/g
- Biodistribution Bone ([1]; 2 h, LPS-treated mice): 3.77±1.41 %ID/g
- Biodistribution Brain ([1]; 5 min, Control mice): 1.60±0.17 %ID/g
- Biodistribution Brain ([1]; 5 min, LPS-treated mice): 1.81±0.09 %ID/g
- Biodistribution Brain ([1]; 30 min, Control mice): 0.28±0.02 %ID/g
- Biodistribution Brain ([1]; 30 min, LPS-treated mice): 0.52±0.15 %ID/g
- Biodistribution Brain ([1]; 1 h, Control mice): 0.11±0.02 %ID/g
- Biodistribution Brain ([1]; 1 h, LPS-treated mice): 0.19±0.03 %ID/g
- Biodistribution Brain ([1]; 2 h, Control mice): 0.07±0.03 %ID/g
- Biodistribution Brain ([1]; 2 h, LPS-treated mice): 0.07±0.03 %ID/g
- Biodistribution Heart ([1]; 5 min, Control mice): 1.50±0.12 %ID/g
- Biodistribution Heart ([1]; 5 min, LPS-treated mice): 2.03±0.06 %ID/g
- Biodistribution Heart ([1]; 30 min, Control mice): 0.60±0.05 %ID/g
- Biodistribution Heart ([1]; 30 min, LPS-treated mice): 1.02±0.16 %ID/g
- Biodistribution Heart ([1]; 1 h, Control mice): 0.19±0.02 %ID/g
- Biodistribution Heart ([1]; 1 h, LPS-treated mice): 0.41±0.10 %ID/g
- Biodistribution Heart ([1]; 2 h, Control mice): 0.08±0.02 %ID/g
- Biodistribution Heart ([1]; 2 h, LPS-treated mice): 0.12±0.04 %ID/g
- Biodistribution Kidney ([1]; 5 min, Control mice): 20.6±2.4 %ID/g
- Biodistribution Kidney ([1]; 5 min, LPS-treated mice): 26.7±4.1 %ID/g
- Biodistribution Kidney ([1]; 30 min, Control mice): 7.30±0.66 %ID/g
- Biodistribution Kidney ([1]; 30 min, LPS-treated mice): 10.9±2.8 %ID/g
- Biodistribution Kidney ([1]; 1 h, Control mice): 2.20±0.25 %ID/g
- Biodistribution Kidney ([1]; 1 h, LPS-treated mice): 3.95±0.53 %ID/g
- Biodistribution Kidney ([1]; 2 h, Control mice): 0.80±0.27 %ID/g
- Biodistribution Kidney ([1]; 2 h, LPS-treated mice): 0.91±0.63 %ID/g
- Biodistribution Liver ([1]; 5 min, Control mice): 33.2±3.3 %ID/g
- Biodistribution Liver ([1]; 5 min, LPS-treated mice): 24.6±3.1 %ID/g
- Biodistribution Liver ([1]; 30 min, Control mice): 10.7±0.3 %ID/g
- Biodistribution Liver ([1]; 30 min, LPS-treated mice): 7.06±0.28 %ID/g
- Biodistribution Liver ([1]; 1 h, Control mice): 2.59±0.49 %ID/g
- Biodistribution Liver ([1]; 1 h, LPS-treated mice): 2.63±0.52 %ID/g
- Biodistribution Liver ([1]; 2 h, Control mice): 0.74±0.23 %ID/g
- Biodistribution Liver ([1]; 2 h, LPS-treated mice): 0.42±0.15 %ID/g
- Biodistribution Lung ([1]; 5 min, Control mice): 3.33±0.28 %ID/g
- Biodistribution Lung ([1]; 5 min, LPS-treated mice): 4.32±0.32 %ID/g
- Biodistribution Lung ([1]; 30 min, Control mice): 1.14±0.13 %ID/g
- Biodistribution Lung ([1]; 30 min, LPS-treated mice): 1.84±0.27 %ID/g
- Biodistribution Lung ([1]; 1 h, Control mice): 0.31±0.06 %ID/g
- Biodistribution Lung ([1]; 1 h, LPS-treated mice): 0.73±0.17 %ID/g
- Biodistribution Lung ([1]; 2 h, Control mice): 0.15±0.03 %ID/g
- Biodistribution Lung ([1]; 2 h, LPS-treated mice): 0.18±0.09 %ID/g
- Biodistribution Muscle ([1]; 5 min, Control mice): 1.25±0.06 %ID/g
- Biodistribution Muscle ([1]; 5 min, LPS-treated mice): 1.64±0.09 %ID/g
- Biodistribution Muscle ([1]; 30 min, Control mice): 0.71±0.31 %ID/g
- Biodistribution Muscle ([1]; 30 min, LPS-treated mice): 1.06±0.40 %ID/g
- Biodistribution Muscle ([1]; 1 h, Control mice): 0.27±0.18 %ID/g
- Biodistribution Muscle ([1]; 1 h, LPS-treated mice): 0.78±0.47 %ID/g
- Biodistribution Muscle ([1]; 2 h, Control mice): 0.34±0.27 %ID/g
- Biodistribution Muscle ([1]; 2 h, LPS-treated mice): 0.23±0.13 %ID/g
- increase in injected dose/gram (ID/g) in the lungs, LPS-treated vs control mice ([1]; 5 min): 30%
- increase in injected dose/gram (ID/g) in the lungs, LPS-treated vs control mice ([1]; 30 min): 60%
SMILES: Cc1cc(N)nc(CC(C)[18F])c1 (centres unmarked) [[^18F]9, [^18F]6-(2-Fluoropropyl)-4-methylpyridin-2-amine]

- activity in the iNOS assay (recombinant human iNOS): inactive
SMILES: COC(C)Cc1cc(C)cc(N)n1 (centres unmarked) [Compound 13, 6-(2-Methoxypropyl)-4-methylpyridin-2-amine]

- activity in the iNOS assay (recombinant human iNOS): inactive
SMILES: CSCCC(C)Cc1cc(C)cc(N)n1 (centres unmarked) [Compound 33, 4-Methyl-6-(2-methyl-4-(methylthio)butyl)pyridin-2-amine]
